Measurements as given in ChEMBL document CHEMBL1687736, “Identification and biochemical characterization of small-molecule inhibitors of Clostridium botulinum neurotoxin serotype A” (Antimicrob Agents Chemother, 2009).
The source made the active and inactive calls. The calls are words filed in the database; no cut-off is given here.

What was measured:
[1] = target: Botulinum neurotoxin type A (Clostridium botulinum) (UniProt P0DPI0); assay: Inhibition of protease activity of recombinant full-length Clostridium botulinum BoNT/A light chain at 200 uM after 5 mins by HPLC-based assay
Botulinum neurotoxin type A (Clostridium botulinum), sequence (P0DPI0 2-448 limits assumed): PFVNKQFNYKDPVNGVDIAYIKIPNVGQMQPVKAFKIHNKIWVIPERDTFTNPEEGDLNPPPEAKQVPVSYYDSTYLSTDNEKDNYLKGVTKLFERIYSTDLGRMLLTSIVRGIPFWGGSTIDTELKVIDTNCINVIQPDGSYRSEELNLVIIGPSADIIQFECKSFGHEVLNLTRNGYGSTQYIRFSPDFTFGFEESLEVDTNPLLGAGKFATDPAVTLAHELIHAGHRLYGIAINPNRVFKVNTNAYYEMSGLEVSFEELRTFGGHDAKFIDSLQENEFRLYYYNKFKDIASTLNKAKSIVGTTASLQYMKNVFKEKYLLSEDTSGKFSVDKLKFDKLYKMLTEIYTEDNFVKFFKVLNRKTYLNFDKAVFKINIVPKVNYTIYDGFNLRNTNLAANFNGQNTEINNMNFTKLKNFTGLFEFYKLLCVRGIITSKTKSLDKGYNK
Summary of the method: (§1)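 Full-length recombinant BoNT/A LC (110-140 nM) with 0.8 mM SNAP-25 17-mer peptide in 50 mM HEPES pH 7.3. Compound was added from DMSO stock without preincubation, then LC, 5 min at 37°C. TFA stop, reverse-phase HPLC. Percent inhibition came from substrate cleaved with versus without compound; the 20 µM data are means ± SD of two independent assays.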

[2] = target: Botulinum neurotoxin type A (Clostridium botulinum) (UniProt P0DPI0); assay: Inhibition of protease activity of recombinant full-length Clostridium botulinum BoNT/A light chain at 20 uM after 5 mins by HPLC-based assay; summary of the method: as §1
[3] = Cytotoxicity against mouse Neuro2a cells at >= 10 uM; type: cell-based; details: n2a
[4] = target: Botulinum neurotoxin type A (Clostridium botulinum) (UniProt P0DPI0); assay: Inhibition of Clostridium botulinum BoNT/A-mediated neuromuscular block in CD1 mouse phrenic nerve hemidiaphragm assessed as time required to 50% loss of twitch tension at 20 uM after 15 to 20 mins
[5] = Inhibition of zinc carboxypeptidase A at up to 20 uM
Summary of the method: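 Carboxypeptidase A kit plate assay: CPA with compounds from DMSO at various concentrations, 5 min at 25°C, then stop solution and absorbance read at 350 nm. Percent inhibition was taken versus CPA with DMSO; potato tuber CPA inhibitor served as control. Two independent determinations, each in triplicate.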

[6] = target: Botulinum neurotoxin type A (Clostridium botulinum) (UniProt P0DPI0); assay: Inhibition of Clostridium botulinum BoNT/A light chain-mediated SNAP-25 cleavage in mouse Neuro2a cells at 10 uM after 30 mins by Western blotting; type: cell-based
[7] = target: Botulinum neurotoxin type A (Clostridium botulinum) (UniProt P0DPI0); assay: Inhibition of Clostridium botulinum BoNT/A light chain-mediated SNAP-25 cleavage in mouse Neuro2a cells at 15 uM after 30 mins by Western blotting; type: cell-based
[8] = target: T1, Botulinum neurotoxin type B (Clostridium botulinum) (UniProt P10844); assay: Inhibition of protease activity of recombinant full-length Clostridium botulinum BoNT/B light chain at 20 uM after 5 mins by HPLC-based assay
T1 sequence (whole entry): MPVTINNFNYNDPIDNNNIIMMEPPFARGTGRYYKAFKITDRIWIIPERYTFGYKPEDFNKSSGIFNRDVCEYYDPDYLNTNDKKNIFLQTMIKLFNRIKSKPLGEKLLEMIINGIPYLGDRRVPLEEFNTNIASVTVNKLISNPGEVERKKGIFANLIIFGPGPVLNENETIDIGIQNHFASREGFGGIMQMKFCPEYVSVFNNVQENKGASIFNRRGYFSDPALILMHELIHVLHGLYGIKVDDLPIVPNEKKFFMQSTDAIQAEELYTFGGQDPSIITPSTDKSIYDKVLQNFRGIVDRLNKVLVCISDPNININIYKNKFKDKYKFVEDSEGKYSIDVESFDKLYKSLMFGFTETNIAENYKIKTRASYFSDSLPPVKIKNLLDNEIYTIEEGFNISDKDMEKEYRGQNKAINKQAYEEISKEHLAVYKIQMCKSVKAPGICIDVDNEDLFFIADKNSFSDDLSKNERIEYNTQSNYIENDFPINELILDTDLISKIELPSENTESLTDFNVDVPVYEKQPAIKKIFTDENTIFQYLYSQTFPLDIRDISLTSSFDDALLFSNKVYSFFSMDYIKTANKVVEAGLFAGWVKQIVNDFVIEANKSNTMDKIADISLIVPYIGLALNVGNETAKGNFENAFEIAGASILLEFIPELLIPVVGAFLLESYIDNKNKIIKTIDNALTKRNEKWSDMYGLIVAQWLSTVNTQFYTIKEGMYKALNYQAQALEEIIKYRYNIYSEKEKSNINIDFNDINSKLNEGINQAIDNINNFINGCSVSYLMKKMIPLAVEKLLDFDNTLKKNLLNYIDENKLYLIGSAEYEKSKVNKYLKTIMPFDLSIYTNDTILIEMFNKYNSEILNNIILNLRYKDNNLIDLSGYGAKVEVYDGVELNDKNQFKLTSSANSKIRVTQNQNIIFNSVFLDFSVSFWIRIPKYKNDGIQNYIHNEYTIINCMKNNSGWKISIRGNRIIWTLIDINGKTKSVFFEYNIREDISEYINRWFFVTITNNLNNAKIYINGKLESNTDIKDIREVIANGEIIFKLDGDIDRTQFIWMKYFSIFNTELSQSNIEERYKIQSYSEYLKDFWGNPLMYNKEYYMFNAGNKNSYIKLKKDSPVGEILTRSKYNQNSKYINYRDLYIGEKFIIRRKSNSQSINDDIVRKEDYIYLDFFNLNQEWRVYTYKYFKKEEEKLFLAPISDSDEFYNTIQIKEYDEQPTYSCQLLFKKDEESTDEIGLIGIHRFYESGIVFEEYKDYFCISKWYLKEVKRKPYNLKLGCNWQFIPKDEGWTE
Summary of the method: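 Recombinant BoNT/B LC (30-40 nM) with 0.4 mM 35-mer human VAMP-2 (60-94) peptide, 1 mM DTT, 50 mM HEPES pH 7.3. Compound was added at 20 µM final without preincubation, then 5 min at 37°C. TFA stop, reverse-phase HPLC quantification of cleavage. Means ± SD of two independent assays.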

[9] = target: T2, Botulinum neurotoxin type A (Clostridium botulinum, UniProt P0DPI0); assay: Inhibition of protease activity of recombinant full-length Clostridium botulinum BoNT/A light chain after 5 mins by HPLC-based assay
T2 sequence (P0DPI0 2-448 limits assumed): as the sequence (P0DPI0 2-448 limits assumed) above
Summary of the method: (§2)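 Recombinant BoNT/A light chain, full-length at 140 nM or truncated (residues 1-425) at 620 nM final, with 0.8 mM 17-mer SNAP-25 (187-203) peptide in 50 mM HEPES pH 7.3. Inhibitor was added from DMSO at nine concentrations, then 5 min at 37°C. Stopped with 0.7% TFA, cleavage quantified by reverse-phase HPLC, and IC50 derived by log-probit analysis.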

[10] = target: T2, Botulinum neurotoxin type A; assay: Inhibition of protease activity of recombinant Clostridium botulinum BoNT/A (1 to 425) light chain after 5 mins by HPLC-based assay; summary of the method: as §2
[11] = target: Botulinum neurotoxin type A (Clostridium botulinum) (UniProt P0DPI0); assay: Inhibition of Clostridium botulinum BoNT/A-mediated neuromuscular block in CD1 mouse phrenic nerve hemidiaphragm assessed as time required to 50% loss of twitch tension at 10 uM after 15 to 20 mins
[12] = target: Botulinum neurotoxin type A (Clostridium botulinum) (UniProt P0DPI0); assay: Inhibition of Clostridium botulinum BoNT/A-mediated neuromuscular block in CD1 mouse phrenic nerve hemidiaphragm assessed as time required to 50% loss of twitch tension at 5 uM after 15 to 20 mins
[13] = target: Botulinum neurotoxin type A (Clostridium botulinum) (UniProt P0DPI0); assay: Inhibition of Clostridium botulinum BoNT/A-mediated neuromuscular block in CD1 mouse phrenic nerve hemidiaphragm assessed as time required to 50% loss of twitch tension at 0.5 uM after 15 to 20 mins
[14] = target: T2, Botulinum neurotoxin type A; assay: Binding affinity to Clostridium botulinum BoNT/A

Row | Compound | inhibition [1] [%] | inhibition [2] [%] | Activity [5] | inhibition [6] | Activity [7] | inhibition [8] [%] | IC50 [9] [nM] | IC50 [10] [nM] | other results
1 | Cc1ccc(NC(=O)/C(CC(=O)c2sc(Nc3ccccc3Cl)nc2C)=N/Nc2ccc([N+](=O)[O-])cc2[N+](=O)[O-])c(C)c1 | 85 | 51 | – | – | – | – | – | – | –
2 | Cc1ccc([N+](=O)[O-])cc1NC(=O)NNC(=O)CNC(=O)NCc1ccco1 | 75 | 52 | – | – | – | – | – | – | –
3 | O=C1c2ccccc2C(=O)N1CNc1ccccc1/C(=N/Nc1ccc([N+](=O)[O-])cc1[N+](=O)[O-])c1ccccc1 | 82 | 49 | – | – | – | – | – | – | –
4 | O=[N+]([O-])c1ccc(NCCNc2ccc([N+](=O)[O-])cc2)cc1 | 80 | 44 | – | – | – | – | – | – | –
5 | O=[N+]([O-])c1cccc(CN(Cc2cccc([N+](=O)[O-])c2O)c2ccccc2)c1O | 75 | 37 | – | – | – | – | – | – | –
6 | O=[N+]([O-])c1ccc(NC(c2ccccc2)c2ccc3cccnc3c2O)cc1 (racemic) | 87 | 52 | – | – | – | – | – | – | Activity [3]: Toxic
7 | Oc1c(C(Nc2cccc3cccnc23)c2ccccc2)ccc2cccnc12 (racemic) | 91.9 | – | inactive | 66% | Active | 6.9 | 3200 | 3900 | TIME [4]: 1.09 h
8 | Oc1c(C(Nc2ccccn2)c2ccccc2)ccc2cccnc12 (racemic) | – | – | inactive | Active | Active | 8.8 | 1600 | 1500 | TIME [11]: 4.44 h
9 | Oc1c(C(Nc2cccnc2)c2ccc(C(F)(F)F)cc2)ccc2cccnc12 (racemic) | 92.7 | – | inactive | Active | Active | 30.2 | 4700 | 5000 | TIME [12]: 3.6 h
10 | Oc1c(C(Nc2cccnc2)c2ccccc2F)ccc2cccnc12 (racemic) | 92.8 | – | inactive | 68% | Active | 16.8 | 3900 | 2400 | TIME [11]: 4.68 h
11 | CCOc1ccc(C(Nc2cccnc2)c2cc(Cl)c3cccnc3c2O)cc1 (racemic) | 96.2 | – | inactive | Active | Active | 31.2 | 2100 | 1600 | TIME [13]: 4.52 h
12 | CC(CO)(Nc1ccc([N+](=O)[O-])cc1[N+](=O)[O-])C(=O)O (racemic) | 65 | 29 | – | – | – | – | – | – | –
13 | Ac-CRATKML-NH2 | – | – | – | – | – | – | – | – | Ki [14]: 1900 nM; Activity [4]: inactive; TIME [4]: 0.878 h
